Our source for the inhibition and IC50 values is ChEMBL document CHEMBL1949503, “Design, synthesis, theoretical calculations and biological evaluation of new non-symmetrical choline kinase inhibitors” (Eur J Med Chem, 2012).

pIC50: −log10 of the molar value.

In test [1] the test system is HepG2. Description: Cytotoxicity against human HepG2 cells at 10 uM after 24 hrs using crystal violet staining by microplate reader analysis. It is filed as functional. The following applies: HepG2, 24 h. The procedure, abridged: (§1)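 HepG2 cells in MEM with 10% FBS were seeded at 10 000 cells/well and grown 24 h. The medium was then replaced with fresh medium/10% FBS, and cells were exposed to inhibitors for 24 h, or to none. Cells were fixed with 1.1% glutaraldehyde, stained with 0.1% crystal violet and solubilised in 10% acetic acid. A590 was converted to cell number with a standard curve.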

Test [2] is described as follows: Inhibition of human choline kinase assessed as incorporation of 14C from [methyl-14C]choline into phosphocholine after 20 mins by liquid scintillation counter. The procedure, abridged:
(§2)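 Enzyme source was HepG2 cytosol (cells sonicated in 275 mM Tris pH 8.5, 12000 g supernatant), about 50 µg protein. Final mix: 100 mM Tris pH 8.5, 10 mM MgCl2, 10 mM ATP, with inhibitor. Started with 1 mM [methyl-14C]choline, 37 °C for 20 min, stopped by boiling. Phosphocholine was separated on silica TLC and counted by scintillation. IC50 was derived from the concentration series.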

For test [3], the species on record is Homo sapiens. Description: Inhibition of human choline kinase assessed as incorporation of 14C from [methyl-14C]choline into phosphocholine at 10 uM after 20 mins by liquid scintillation counter. The method in brief: as §2
The species entered for test [4] is Homo sapiens. Kind of test: Inhibition of human choline kinase assessed as incorporation of 14C from [methyl-14C]choline into phosphocholine at 50 uM after 20 mins by liquid scintillation counter. The procedure, abridged:
as §2

Test [5] has as its system HepG2. Kind of test: Cytotoxicity against human HepG2 cells at 50 uM after 24 hrs using crystal violet staining by microplate reader analysis. It counts as functional. To be noted: HepG2, 24 h. The method in brief: as §1
Test [6] relates to HepG2. Kind of test: Cytotoxicity against human HepG2 cells after 24 hrs using crystal violet staining by microplate reader analysis. It counts as functional, cell-based. To be noted: HepG2, 24 h. The procedure, abridged: as §1

In the case of `CN(C)c1cc[n+](Cc2ccc(CCCCc3ccc(Cn4cnc5c(N)ncnc54)cc3)cc2)cc1`, the inhibition (in general, the percentage by which the read-out fell short of the control) at 10 µM in the test with HepG2 [1] was 10.2%. For the same compound, the pIC50 (in general, −log10 of the IC50, conventionally taken in molar units) in test [2] is 4.97; in the test with HepG2 [6], 4.30. The inhibition in the test listed under Homo sapiens [3] amounted to 66.7%; in the test filed under Homo sapiens [4], 89.7%. In the test on HepG2 [5], this compound showed an inhibition at 50 µM of 45.5%.

For the compound `Nc1ncnc2c1ncn2Cc1ccc(CCc2ccc(C[n+]3ccc(N4CCCC4)cc3)cc2)cc1`, the inhibition at 10 µM with HepG2 [1] came out at 30.1%. The inhibition in the test listed under Homo sapiens [3] was determined as 28.6%; in the test filed under Homo sapiens [4], 46.9%. The compound further showed an inhibition at 50 µM in the test with HepG2 [5] of 45%.

Take `CN(C)c1cc[n+](Cc2ccc(CCCCc3ccc(Cn4cnc(N)c5ncnc4-5)cc3)cc2)cc1`: testing at 10 µM in the test with HepG2 [1] gave an inhibition of 14.3%. The inhibition is 61.3% in the test listed under Homo sapiens [3] and 68.2% in the test listed under Homo sapiens [4]. The inhibition at 50 µM in the test with HepG2 [5] amounted to 56.1%. In the test with HepG2 [6], this compound gave a negative logarithm of the IC50 (pIC50) of 4.41.

Turning to `CN(C)c1cc[n+](Cc2ccc(Cn3cnc4c(N)ncnc43)cc2)cc1`, the inhibition at 10 µM with HepG2 [1] worked out at 0%. Besides, the inhibition was determined as 46.7% in the test filed under Homo sapiens [3] and 54.1% in the test filed under Homo sapiens [4]. In addition, the inhibition at 50 µM in the test on HepG2 [5] is 5.1%.

Take `Nc1ncn(Cc2ccc(CCCCc3ccc(C[n+]4ccc(N5CCCC5)cc4)cc3)cc2)c2ncnc1-2`: testing at 10 µM in the test with HepG2 [1] gave an inhibition of 13.7%. Besides, the inhibition in the test listed under Homo sapiens [3] came to 22.6%; in the test listed under Homo sapiens [4], 59.9%. In the test on HepG2 [5], this compound had an inhibition at 50 µM of 46.5%.

As for `CN(C)c1cc[n+](Cc2ccc(CCc3ccc(Cn4cnc5c(N)ncnc54)cc3)cc2)cc1`, testing at 10 µM with HepG2 [1] gave an inhibition of 10.5%. Besides, the inhibition in the test filed under Homo sapiens [3] worked out at 38.6%; in the test filed under Homo sapiens [4], 81%. Besides, the inhibition at 50 µM with HepG2 [5] was determined as 10.5%.

For `CN(C)c1cc[n+](Cc2ccc(-c3ccc(Cn4cnc5c(N)ncnc54)cc3)cc2)cc1`, the inhibition at 10 µM with HepG2 [1] stood at 0%. Besides, the inhibition is 37.6% in the test listed under Homo sapiens [3] and 51% in the test listed under Homo sapiens [4]. The inhibition at 50 µM in the test on HepG2 [5] is 10.3%.

In the test on HepG2 [1], `Nc1ncn(Cc2ccc(CCc3ccc(C[n+]4ccc(N5CCCC5)cc4)cc3)cc2)c2ncnc1-2` gave an inhibition at 10 µM of 11.6%. Moreover, the inhibition in the test listed under Homo sapiens [3] amounted to 0.1%; in the test listed under Homo sapiens [4], 24.8%. In the test with HepG2 [5], the inhibition at 50 µM worked out at 30%.

Take `CN(C)c1cc[n+](Cc2ccc(-c3ccc(Cn4cnc(N)c5ncnc4-5)cc3)cc2)cc1`: the inhibition at 10 µM with HepG2 [1] was found to be 10%. In addition, the pIC50 in test [2] was 5.21. The inhibition in the test filed under Homo sapiens [3] was 62.3%; in the test listed under Homo sapiens [4], 71.4%. The compound also registered an inhibition at 50 µM in the test with HepG2 [5] of 7%.

Compound `CN(C)c1cc[n+](Cc2ccc(Cn3cnc(N)c4ncnc3-4)cc2)cc1` returned an inhibition at 10 µM with HepG2 [1] of 10.3%. For the same compound, the inhibition in the test listed under Homo sapiens [3] was 25%; in the test filed under Homo sapiens [4], 50.2%. The same compound came in with an inhibition at 50 µM in the test on HepG2 [5] of 2.5%.

In the case of `Nc1ncnc2c1ncn2Cc1ccc(CCCCc2ccc(C[n+]3ccc(N4CCCC4)cc3)cc2)cc1`, in the test with HepG2 [1], testing at 10 µM gave an inhibition of 15.4%. Moreover, the inhibition in the test filed under Homo sapiens [3] was 36.9%; in the test filed under Homo sapiens [4], 41.9%. In addition, 50 µM produced 90.1% inhibition in the test on HepG2 [5].

For the compound `Nc1ncnc2c1ncn2Cc1ccc(-c2ccc(C[n+]3ccc(N4CCCC4)cc3)cc2)cc1`, the inhibition at 10 µM with HepG2 [1] was 10.4%. Moreover, the inhibition in the test filed under Homo sapiens [3] was 50.2%; in the test listed under Homo sapiens [4], 72.8%. The compound also showed an inhibition at 50 µM in the test on HepG2 [5] of 45%.

As for `Nc1ncnc2c1ncn2Cc1ccc(C[n+]2ccc(N3CCCC3)cc2)cc1`, the inhibition at 10 µM with HepG2 [1] was 0%. For the same compound, the figures for the inhibition in the test listed under Homo sapiens [3] and in the test filed under Homo sapiens [4] were 0% and 27%, respectively. Further, the inhibition at 50 µM in the test on HepG2 [5] was found to be 15.5%.
